In ChEMBL document CHEMBL1212900, “Falcipain inhibitors: optimization studies of the 2-pyrimidinecarbonitrile lead series” (J Med Chem, 2010) one finds IC50 data, which are given here for 66 molecules.

Assay [1] in a line: Inhibition of Plasmodium falciparum falcipain-2 expressed in Escherichia coli. The gist of the method: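 Recombinant E. coli-expressed, refolded enzyme at 0.25 nM in 100 mM sodium acetate pH 5.5, 500 μM CHAPS, 10 mM DTT, DMSO ≤1%. Substrate H-D-Val-Leu-Arg-AFC at 30 μM final. Inhibitor dilutions mixed with substrate, enzyme added last; fluorescence followed 1 h at room temperature. IC50 from percent activity versus concentration.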

The nature of assay [2]: Inhibition of Plasmodium falciparum falcipain-3 expressed in Escherichia coli. The gist of the method:
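Refolded recombinant enzyme from E. coli, 2 nM, in 100 mM sodium acetate pH 5.5 with 500 μM CHAPS and 10 mM DTT, DMSO up to 1%. H-D-Val-Leu-Arg-AFC at 150 μM final. Reaction started by enzyme addition; fluorescence monitored 1 h at room temperature. IC50 derived from percent activity plotted against inhibitor concentration.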

What is called IC50 is the concentration at which inhibition is half-maximal. Lower therefore signals greater potency.

On to `CC(C)CN(NC(=O)c1ccc(-n2ccnc2)cc1)c1nc(C#N)ncc1Br`, for which the IC50 is 9 nM in assay [1] and 239 nM in assay [2].
On to `C[C@H]1CCC[C@H]1N(NC(=O)OC(C)(C)C)c1nc(C#N)ncc1Br` (relative stereo), for which the IC50 was 58 nM in assay [1] and 407 nM in assay [2].
Turning to `CC(C)CN(NC(=O)c1ccc(Cc2ccccc2)cc1)c1nc(C#N)ncc1Cl`, the IC50 in assay [1] stood at 18 nM; in assay [2], 962 nM.
Consider `COc1ccc(CC(=O)NN(CC(C)C)c2nc(C#N)ncc2Br)cc1`, for which the IC50 in assay [1] was 1.5 nM; in assay [2], 6 nM.
The matching figures for `CC(C)CN(NC(=O)c1cc(-c2cccs2)on1)c1nc(C#N)ncc1Br`: 4 nM and 218 nM.
The matching figures for `CC1(CN(NC(=O)OC(C)(C)C)c2nc(C#N)ncc2Br)CCCCC1`: 25 nM and 121 nM.
Take `Cc1oc(-c2ccccc2)cc1C(=O)NN(CC(C)C)c1nc(C#N)ncc1Br`: the IC50 is 25 nM in assay [1] and 837 nM in assay [2].
For the molecule `CC(C)CN(NC(=O)c1csc(-c2ccccc2)n1)c1nc(C#N)ncc1Br`, the IC50 in assay [1] amounted to 3 nM; in assay [2], 130 nM.
The like results for `CC(C)CN(NC(=O)c1cncc(-c2ccccc2)c1)c1nc(C#N)ncc1Br` were, in that order, < 0.5 nM and 4 nM.
As for `CC(C)CN(NC(=O)c1ccc(-n2cccn2)cc1)c1nc(C#N)ncc1Cl`, the IC50 is 8 nM in assay [1] and 148 nM in assay [2].
For `CC(=O)N1CCC(N(NC(=O)OC(C)(C)C)c2nc(C#N)ncc2Br)CC1`, the IC50 was < 0.5 nM in assay [1] and 33 nM in assay [2].
The matching figures for `Cc1c(C(=O)NN(CC(C)C)c2nc(C#N)ncc2Br)oc2ccccc12`: 223 nM and 1430 nM.
With `CC(=O)N[C@H]1CC[C@H](N(NC(=O)OC(C)(C)C)c2nc(C#N)ncc2Br)CC1`, the IC50 in assay [1] amounted to 7 nM; in assay [2], 67 nM.
The like results for `CC(C)CN(NC(=O)c1nccc2ccccc12)c1nc(C#N)ncc1Cl` were, in that order, 7 nM and 197 nM.
The matching figures for `CC(C)CN(NC(=O)c1ccc(-n2ccc(C(F)(F)F)n2)cc1)c1nc(C#N)ncc1Cl`: 2 nM and 144 nM.
The matching figures for `CC(C)(C)OC(=O)NN(c1nc(C#N)ncc1Br)C1CCN(C(=O)OCc2ccccc2)CC1`: 2 nM and 38 nM.
`CC(C)(C)OC(=O)NN(c1nc(C#N)ncc1Br)C1CCCC1(C)C` (configuration not stated): the IC50 was 34 nM in assay [1] and 447 nM in assay [2].
The like results for `CC(C)CN(NC(=O)C(C)(C)c1ccc(Cl)cc1)c1nc(C#N)ncc1Br` were, in that order, 4 nM and 18 nM.
With `COc1ccc(CC(=O)NN(CC(C)C)c2nc(C#N)ncc2Cl)cc1`, the IC50 in assay [1] worked out at 1 nM; in assay [2], 5 nM.
The like results for `CC(C)CN(NC(=O)OC(C)(C)C)c1nc(C#N)ncc1Cl` were, in that order, 9 nM and 144 nM.
In the case of `CC(C)CN(NC(=O)c1nc2ccccc2s1)c1nc(C#N)ncc1Cl`, the half-inhibitory concentration (IC50) in assay [1] turned out to be 2 nM; in assay [2] it was 112 nM.
The matching figures for `CC(C)CN(NC(=O)C1(c2ccccc2)CC1)c1nc(C#N)ncc1Br`: 6 nM and 102 nM.
As to `CC(C)CN(NC(=O)c1ccc(-c2cccc(C(F)(F)F)c2)o1)c1nc(C#N)ncc1Br`, the IC50 is 5 nM in assay [1] and 97 nM in assay [2].
The like results for `CC1OCCC1N(NC(=O)OC(C)(C)C)c1nc(C#N)ncc1Br` (configuration not stated) were, in that order, 7 nM and 98 nM.
The like results for `Cc1c(-c2ccccc2Cl)noc1C(=O)NN(CC(C)C)c1nc(C#N)ncc1Cl` were, in that order, 100 nM and 571 nM.
The like results for `CC(C)CN(NC(=O)OC(C)(C)C)c1nc(C#N)ncc1[N+](=O)[O-]` were, in that order, 2 nM and 26 nM.
Turning to `C[C@@H]1CCC[C@H]1N(NC(=O)OC(C)(C)C)c1nc(C#N)ncc1Br` (relative stereo), the half-maximal inhibitory concentration (IC50) in assay [1] came out at 3 nM; in assay [2] it was 6 nM.
The like results for `COc1cnc(C#N)nc1N(CC(C)C)NC(=O)OC(C)(C)C` were, in that order, 79 nM and 2390 nM.
`CC(C)(C)OC(=O)NN(CC1CC1)c1nc(C#N)ncc1Br`: the half-maximal inhibitory concentration (IC50) in assay [1] is 7 nM; in assay [2], 413 nM.
The like results for `CC(C)(C)OC(=O)NN(CC1CCOCC1)c1nc(C#N)ncc1Br` were, in that order, 8 nM and 85 nM.
In the case of `CC(C)CN(NC(=O)c1cccc(-c2ccccc2)c1)c1nc(C#N)ncc1Br`, the results for the IC50 in assay [1] and in assay [2] were 1 nM and 37 nM, respectively.
The matching figures for `CC(C)CN(NC(=O)OC(C)(C)C)c1cncc(C#N)n1`: 59 nM and 1670 nM.
The like results for `CC(C)CN(NC(=O)C1(c2ccc(Cl)cc2)CCCCC1)c1nc(C#N)ncc1Br` were, in that order, 40 nM and 1650 nM.
The matching figures for `CC(C)CN(NC(=O)c1ccccc1Oc1ccccc1)c1nc(C#N)ncc1Br`: 5 nM and 66 nM.
Take `CC(C)CN(NC(=O)c1cc2ccccc2o1)c1nc(C#N)ncc1Br`: the IC50 in assay [1] is 65 nM; in assay [2] it was 563 nM.
The like results for `COc1ccc(C(C)(C)C(=O)NN(CC(C)C)c2nc(C#N)ncc2Br)cc1` were, in that order, 6 nM and 34 nM.
The like results for `CC(C)CN(NC(=O)c1ccc(Oc2ccccc2)cc1)c1nc(C#N)ncc1Br` were, in that order, 8 nM and 896 nM.
`Cc1c(C(=O)NN(CC(C)C)c2nc(C#N)ncc2Br)n(C)c2ccccc12`: the IC50 in assay [1] turned out to be 4 nM; in assay [2], 311 nM.
For `CC(C)CN(NC(=O)c1ccc2occc2c1)c1nc(C#N)ncc1Br`, the IC50 was 0.7 nM in assay [1] and 69 nM in assay [2].
Take `CC(C)CN(NC(=O)c1ccc2[nH]cnc2c1)c1nc(C#N)ncc1Cl`: the IC50 in assay [1] was 0.5 nM; in assay [2], 93 nM.
The like results for `CC(C)CN(NC(=O)c1cc2ccccc2[nH]1)c1nc(C#N)ncc1Br` were, in that order, 15 nM and 641 nM.
The matching figures for `CC(C)CN(NC(=O)OC(C)(C)C)c1nc(C#N)ncc1C(F)(F)F`: 3 nM and 66 nM.
The like results for `CC(C)CN(NC(=O)c1cccc2cc[nH]c12)c1nc(C#N)ncc1Br` were, in that order, 3 nM and 342 nM.
Regarding `CC(C)CN(NC(=O)C1(c2ccc(Cl)cc2)CCCC1)c1nc(C#N)ncc1Br`, the IC50 is 12 nM in assay [1] and 184 nM in assay [2].
The like results for `CC(C)CN(NC(=O)c1cc(-c2ccccc2)no1)c1nc(C#N)ncc1Br` were, in that order, 10 nM and 359 nM.
For the molecule `Cc1nc(-c2ccc(C(=O)NN(CC(C)C)c3nc(C#N)ncc3Br)cc2)cs1`, the values for the IC50 in assay [1] and in assay [2] were 0.8 nM and 164 nM, respectively.
As for `CC(C)(C)OC(=O)NN(c1nc(C#N)ncc1Br)C1CC=CC1`, the values for the IC50 in assay [1] and in assay [2] were 2 nM and 21 nM, respectively.
Consider `COc1nc(C#N)nc(N(CC(C)C)NC(=O)OC(C)(C)C)n1`, for which the IC50 in assay [1] was determined as 12 nM; in assay [2], 204 nM.
The matching figures for `CC(C)CN(NC(=O)c1cc2ccccc2cn1)c1nc(C#N)ncc1Cl`: 7 nM and 333 nM.
Consider `CC(C)N1CCC(N(NC(=O)OC(C)(C)C)c2nc(C#N)ncc2Br)CC1`, for which the IC50 was determined as 902 nM in assay [1] and 5240 nM in assay [2].
The like results for `CC(C)CN(NC(=O)C1(c2ccccc2)CCCC1)c1nc(C#N)ncc1Br` were, in that order, 11 nM and 137 nM.
The like results for `CC(C)CN(NC(=O)c1ccc(-c2ccccc2)nc1)c1nc(C#N)ncc1Br` were, in that order, 3 nM and 104 nM.
Take `CC(C)CN(NC(=O)c1ccnc2ccccc12)c1nc(C#N)ncc1Cl`: the values for the IC50 in assay [1] and in assay [2] were 1 nM and 44 nM, respectively.
Consider `CC(C)CN(NC(=O)c1cccc(-c2ccncc2)c1)c1nc(C#N)ncc1Br`, for which the IC50 in assay [1] was < 0.5 nM; in assay [2] it was 15 nM.
For the molecule `CC(C)CN(NC(=O)c1cccc(-c2cncnc2)c1)c1nc(C#N)ncc1Br`, the figures for the IC50 in assay [1] and in assay [2] were < 0.5 nM and 12 nM, respectively.
The matching figures for `CC(C)CN(NC(=O)c1ncoc1-c1ccccc1)c1nc(C#N)ncc1Br`: 14 nM and 94 nM.
The like results for `CC(C)CN(NC(=O)c1cc2ccccc2s1)c1nc(C#N)ncc1Br` were, in that order, 241 nM and 365 nM.
The like results for `CC(C)(C)OC(=O)NN(CCC1CCCC1)c1nc(C#N)ncc1Br` were, in that order, 64 nM and 504 nM.
Take `CC(C)CN(NC(=O)OC(C)(C)C)c1ccnc(C#N)n1`: the values for the IC50 in assay [1] and in assay [2] were 60 nM and 870 nM, respectively.
As to `CC(C)CN(NC(=O)c1cccc2c1C(=O)c1ccccc1-2)c1nc(C#N)ncc1Br`, the values for the IC50 in assay [1] and in assay [2] were 25 nM and 831 nM, respectively.
The matching figures for `CC(C)CN(NC(=O)c1cc(-c2cccs2)[nH]n1)c1nc(C#N)ncc1Cl`: 5 nM and 451 nM.
For `CC(C)CN(NC(=O)Cc1c(F)cccc1F)c1nc(C#N)ncc1Br`, the IC50 amounted to 0.5 nM in assay [1] and 8 nM in assay [2].
The like results for `CC(C)(C)OC(=O)NN(c1nc(C#N)ncc1Br)C1CCN(C(=O)OC(C)(C)C)CC1` were, in that order, 26 nM and 135 nM.
The matching figures for `CC(C)CN(NC(=O)OC(C)(C)C)c1cc(C#N)ncn1`: > 10000 nM and > 10000 nM.
The like results for `CC(C)(C)OC(=O)NN(Cc1ccoc1)c1nc(C#N)ncc1Br` were, in that order, 60 nM and 183 nM.
On to `CC(C)CN(NC(=O)c1ccc2ccccc2c1)c1nc(C#N)ncc1Br`, for which the results for the IC50 in assay [1] and in assay [2] were 65 nM and 645 nM, respectively.
